Holding throughout (format): functional
Test [1] has as its system Rattus norvegicus. The test is described as follows: Antiinflammatory activity against carrageenan-induced albino rat hind paw edema model assessed as edema rate at 10 mg/kg, po administered 1 hr before carrageenan challenge measured after 4 hrs. In outline:
(§1)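 Indomethacin reference group: 10 mg/kg orally as an aqueous suspension, 1 h before carrageenin. Albino rats of both sexes were fasted 18 h, five per group. Edema was induced by subplantar 0.1 mL 1% w/v carrageenin in the left hind paw. Paw volume was read by mercury plethysmometer before injection and hourly for 4 h. Edema rate = (Vt − Vo)/Vo.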

Test [2] has as its system Rattus norvegicus. The test is described as follows: Antiinflammatory activity against carrageenan-induced albino rat hind paw edema model assessed as edema rate at 10 mg/kg, po administered 1 hr before carrageenan challenge measured after 2 hrs. In outline: as §1
Test [3] relates to Rattus norvegicus. The test can be described thus: Antiinflammatory activity against carrageenan-induced albino rat hind paw edema model assessed as edema rate at 10 mg/kg, po administered 1 hr before carrageenan challenge measured after 3 hrs. In outline:
as §1

Test [4] deals with Rattus norvegicus. The test is described as follows: Antiinflammatory activity against carrageenan-induced albino rat hind paw edema model assessed as edema rate at 10 mg/kg, po administered 1 hr before carrageenan challenge measured after 1 hr. An outline of the steps: as §1
Background: The carrageenan paw model is a standard test of acute inflammation.

`COc1ccc2c(c1)c(CC(=O)O)c(C)n2C(=O)c1ccc(Cl)cc1` [INDOMETHACIN]: the Activity is -41.12% in the test with Rattus norvegicus [1], -39.79% in the test with Rattus norvegicus [2], -33.33% with Rattus norvegicus [3] and -35.48% in the test with Rattus norvegicus [4].

Source of the values: ChEMBL document CHEMBL1144212, “Design and synthesis of 3-pyrazolyl-thiophene, thieno[2,3-d]pyrimidines as new bioactive and pharmacological activities” (Bioorg Med Chem Lett, 2008).
